The list is not random: actives were taken first. Their share in the collection is about 0.77%.
bIAP inhibitor: intestinal alkaline phosphatase (bovine) inhibition; purified bovine IAP, CDP-star luminescence, 30 min; inhibition, % at 20 µM; 190,000 tested, under 10 active;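 active = over 50% inhibition of intestinal alkaline phosphatase at 20 µM in the single-dose screen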
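Incubation: 30 min reaction at room temperature / Material: purified bovine intestinal alkaline phosphatase (IAP) enzyme / Input: enzyme at 1/65,000,000 dilution / Dosing: 20 µM single dose / Signal: CDP-star luminescence signal / Reagent: CDP-star chemiluminescent phosphatase substrate, 30 µM final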
hIAP activ: human IAP activation; activation factor at 10 µM; actives 0.16% (n = 330,000); purified human IAP, CDP-Star luminescence, 30 min; hits give high values; 1 = vehicle-only enzyme, 0 = enzyme-free background; AID 2524;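 active = activation factor of the enzyme at least 2-fold when tested at 20 µM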
Target sequence (P09923 whole entry, looked up): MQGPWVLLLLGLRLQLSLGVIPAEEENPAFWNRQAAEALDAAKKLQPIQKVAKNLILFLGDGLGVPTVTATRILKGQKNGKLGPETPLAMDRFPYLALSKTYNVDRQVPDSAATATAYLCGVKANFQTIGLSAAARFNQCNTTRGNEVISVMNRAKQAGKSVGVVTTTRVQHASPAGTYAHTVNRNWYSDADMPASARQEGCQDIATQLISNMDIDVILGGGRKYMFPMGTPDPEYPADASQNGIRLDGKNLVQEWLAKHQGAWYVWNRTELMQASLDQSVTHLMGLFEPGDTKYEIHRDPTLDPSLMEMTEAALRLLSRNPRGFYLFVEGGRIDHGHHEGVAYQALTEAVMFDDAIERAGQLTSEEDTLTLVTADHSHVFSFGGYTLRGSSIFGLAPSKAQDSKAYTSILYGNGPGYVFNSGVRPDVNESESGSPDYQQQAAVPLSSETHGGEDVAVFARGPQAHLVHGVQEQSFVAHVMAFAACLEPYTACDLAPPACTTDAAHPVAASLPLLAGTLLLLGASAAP
mIAP act: increases mouse intestinal alkaline phosphatase activity; AID 2805; muIAP, CDP-Star luminescence, 30 min; hits give high values; 1 = vehicle-only enzyme signal, 0 = enzyme-free wells; actives 0.24% (n = 330,000); activation factor at 10 µM;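 active = activation factor of at least 2 at 20 µM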
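Assay system: mouse IAP enzyme; reagent: chemiluminescent substrate CDP-Star; dosing: test compounds delivered from DMSO solution; schedule: 30 min at room temperature; measured by: luminescence from enzymatic CDP-Star hydrolysis; controls: DMSO-only wells and no-enzyme negative control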
mIAP block: blocks mouse intestinal alkaline phosphatase | actives 0.2% (n = 330,000) | purified mouse IAP, CDP-Star luminescence, 30 min | inhibition, % at 10 µM | AID 2806;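 active = inhibition of at least 40% at 10 µM in the primary screen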;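 also: plate controls were DMSO with enzyme for no effect and no enzyme wells for full effect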
bIAP activator: intestinal alkaline phosphatase (bovine) activation | purified bovine IAP, CDP-star luminescence, 30 min; hits give high values; fold of DMSO-control signal, blank-subtracted | activation factor at 20 µM | actives 0.17% (n = 200,000) | AID 1016;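 active = activation factor of 2 or more at 20 µM, a signal rise over negative controls twice the positive control's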
hIAP block: blocks human intestinal alkaline phosphatase; purified IAP, CDP-Star luminescence, 30 min; actives 0.12% (n = 330,000); AID 2544; P09923; inhibition, % at 10 µM;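 active = inhibition reaching a set limit with compound at 10 µM in the primary screen, cut at about 35% in these data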;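 also: plate controls were DMSO wells with enzyme for no effect and no-enzyme buffer wells for full effect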
hIAP act confirm: human IAP activation confirmation; shares compounds with hIAP activ; purified IAP, CDP-Star luminescence, 30 min; hits give low values; activation (%Activity, negative = activation), % at 8.3 µM; actives 10% (n = 880);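 active = at least twofold enzyme activation in any of six single-dose repeats, which the averaged readout prints as negative percent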
mIAP inh conf: mouse IAP inhibition confirmation | purified mouse IAP, CDP-Star luminescence, 30 min | shares compounds with mIAP block | actives 4.7% (n = 11,000) | inhibition, % at 10 µM;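 active = inhibition of at least 40% at 10 µM in either of the two replicates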;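 also: plate controls were DMSO wells with enzyme for no effect and buffer wells lacking enzyme for full effect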
Active calls of the source: *; i = inactive; / = not tested or not shown.

SMILES	bIAP inhibitor	hIAP activ	mIAP act	mIAP block	bIAP activator	hIAP block	hIAP act confirm	mIAP inh conf
Cc1ccc(C)c(S(=O)(=O)N(C)C2CCS(=O)(=O)C2)c1 (centres undefined)	/	0.99	0.96	4	/	0	/	/
COc1cccc(NC(=O)CNc2cc(S(=O)(=O)N3CCOCC3)ccc2N2CCCC2)c1	/	1	1	-2	/	-4	/	/
CC(NC(=O)CCn1ccc2cc(S(=O)(=O)N3CCCC3)ccc21)c1ccccc1 (centres undefined)	/	0.83	1.1	-5	/	17	/	/
COc1ccccc1CN1CCC(n2nccc2NC(=O)CCCc2ccccc2)CC1	/	3.3*	2*	-104	/	-231	-112*	-108
Cc1ccc(C(=O)OC(C)C(=O)Nc2ccc(Cl)cn2)s1 (centres undefined)	/	0.89	1	-2	/	11	/	/
CNc1nnc(-c2cc3ccccc3oc2=O)s1	/	0.27	0.42	58*	0.1	73*	33	66*
CC(NC(=O)CN1CCN(CC(=O)Nc2ccccc2Cl)CC1)c1ccc(Br)cc1 (centres undefined)	/	0.89	1.1	-7	/	11	/	/
CN=c1scc(-c2ccco2)n1/N=C/c1ccc(O)c(O)c1	9	0.65	0.45	55*	0.9	35*	-22	63*
COc1ccc(NC(=O)Nc2cccc3c2O[C@H](CN(C)S(=O)(=O)c2ccc(OC)cc2)[C@@H](C)CN([C@H](C)CO)C3=O)cc1	/	1.2	1.1	-6	/	-18	/	/
CCOC(=O)c1ccc(NC(=S)NCCc2ccccc2)cc1	40	1.1	1.8	-82	0.6	-11	/	/
O=C1/C(=C/c2ccc(O)c(O)c2)Oc2cc(O)ccc21	/	0.035	0.41	59*	/	96*	-1	69*
COc1ccccc1/C=C/C=N/n1c(-c2n[nH]c3c2CCC3)n[nH]c1=S	/	2*	1	-1	/	-104	27	/
COc1ccc(NC(=O)CN(c2cc(C)cc(C)c2)S(=O)(=O)c2c(C)noc2C)cc1OC	4	1.1	2.1*	-110	1	-15	/	/
CS(=O)(=O)c1ccc2c(c1)sc1nc(=O)c(/C=C3/C=CC(=O)C(O)=C3)c(N)n12	/	0.41	0.25	75*	/	58*	-3	85*
CN(C)c1ccc2nc3c(=O)[nH]c(=O)nc-3n(CC(O)C(O)C(O)CO)c2c1 (centres undefined)	/	0.48	0.59	41*	/	52*	-87*	46*
O=C(COc1ccccc1C(=O)N/N=C\c1ccc(O)c(O)c1)N/N=C/c1ccc(O)c(O)c1	49	0.42	0.27	73*	0.5	58*	3	82*
CCn1nc(C)c(CN2CCC(C(=O)Nc3cccc(-c4cccc(Cl)c4)c3)CC2)c1C	/	8.7*	8.2*	i	/	i	2	-374
Cc1cc2c(C)c(C)c(=O)[nH]c2cc1N	19	1.1	0.92	8	0.8	-8	/	/
O=C(O)c1ccc2c(c1)C(=O)N(Cc1ccc3c(c1)OCO3)C2=O	-3	0.82	0.96	4	1	18	/	/
CCn1ncc(CN2CCC(C(=O)Nc3cccc(-c4cccc(F)c4)c3)CC2)c1C	/	4*	3.5*	-247	/	-303	-4	-183
Cn1cc(CN2CCC(C(=O)Nc3cccc(-c4cccc(F)c4)c3)CC2)cn1	/	2.5*	2.3*	-130	/	-154	5	-129
Cc1ccc(NC(=O)C2CC(=O)Nc3nc4ccccc4n32)c(C)c1 (centres undefined)	/	2.7*	3.5*	-253	/	-169	38	-157
O=C(NCCc1ccccc1)c1ccc(S(=O)(=O)N2CCCC2)cc1	/	0.8	1.1	-6	/	20	/	/
O=c1c(O[C@@H]2O[C@H](CO)[C@@H](O)[C@H](O)[C@H]2O)c(-c2ccc(O)c(O)c2)oc2cc(O)cc(O)c12	16	0.43	0.45	55*	0.8	57*	48	58*
CCn1c(CC(=O)Nc2ccccc2C)nnc1SCC(=O)NC1CCCC1	/	1.1	1	0	/	-12	/	/
SMILES	bIAP inhibitor	hIAP activ	mIAP act	mIAP block	bIAP activator	hIAP block	hIAP act confirm	mIAP inh conf
CC(C)n1cc(CN2CCC(C(=O)Nc3cccc(-c4cccc(Cl)c4)c3)CC2)cn1	/	8.8*	6*	-495	/	i	-97*	-297
COc1ccc(CCNC(=O)c2ccc(CNc3c(N4CCOCC4)c(=O)c3=O)cc2)cc1OC	1	0.93	0.96	4	1	7	/	/
O=C(O)C(c1ccccc1)N1C(=O)/C(=C\c2ccc(O)c(O)c2)SC1=S (centres undefined)	/	0.25	0.33	67*	/	75*	24	79*
COc1ccc(-c2csc(NC(=O)C3CCCCN3S(=O)(=O)c3ccccc3)n2)cc1 (centres undefined)	12	1	1.3	-30	0.9	0	/	/
COC(=O)CSc1nnc(Cc2ccccc2)n1-c1ccc(C)cc1	-4	0.94	1.1	-6	1	6	/	/
CN(CC(=O)NC(c1ccccc1)c1ccccc1)Cc1nc2ccccc2c(=O)[nH]1	-149	2.2*	2.1*	-109	2.5*	-122	-7	-171
CC1=NN2C(=N)/C(=C\c3ccc(SCc4ccccc4)o3)C(=O)N=C2S1	14	1	0.85	15	0.9	0	/	/
CN(CC1CCOCC1)C(=O)CC1C(=O)NCCN1Cc1ccc(F)c(F)c1 (centres undefined)	/	1.1	1	-3	/	-12	/	/
Cc1ccc([N+](=O)[O-])cc1S(=O)(=O)Nc1ccc(O)c(Sc2ncn[nH]2)c1	/	0.27	0.27	73*	/	73*	7	89*
COc1cc2c(cc1OC)C(c1cc3cccc(C)c3[nH]c1=O)N(C(=O)c1ccco1)CC2 (centres undefined)	/	0.95	1	-1	/	5	/	/
O=C(NN1C(=O)CSC1=S)C(=O)NN1C(=O)CSC1=S	-46	2.5*	0.11	89*	1.5	-145	74	92*
O=C(Nc1cccc(-c2cccc(F)c2)c1)C1CCN(C2CCC2)CC1	/	2.2*	3.1*	-214	/	-116	68	-155
O=C(N/N=C/c1ccccn1)c1cc(C2CC2)[nH]n1	-59	2.1*	0.79	21	1.6	-110	-22	/
COc1ccc(OC)c(/C=N/NC(=O)c2[nH]ncc2Br)c1	/	1.7	1.1	-6	/	-69	/	/
CC1C(=O)NN=C1C(=O)N/N=C\c1ccc(O)cc1O (centres undefined)	2	2.5*	0.35	65*	1	-149	-79*	60*
COc1ccccc1/C=C/CN1CCC(n2nccc2NC(=O)CCc2ccccc2)CC1	/	3.3*	2.5*	-149	/	-232	13	-121
O=C(COc1ccc2ccccc2c1Br)N1CCCCC1	/	0.64	0.95	5	/	36*	-50*	/
CCN=C1SC(C(=O)Nc2cccc(C)c2)CC(=O)N1CC (centres undefined)	9	1.1	1	0	0.9	-6	/	/
CC1CC(C)CN(C(=O)C2CCCN(S(=O)(=O)c3cnc[nH]3)C2)C1 (centres undefined)	/	0.93	1.1	-7	/	7	/	/
C[C@H](CO)N1C[C@H](C)[C@@H](CN(C)C(=O)Nc2ccc(C(F)(F)F)cc2)Oc2ccc(NC(=O)Nc3ccc(C(F)(F)F)cc3)cc2C1=O	/	1.1	1.5	-50	/	-9	/	/

Source: PubChem BioAssay (Sanford-Burnham Center for Chemical Genomics)
